Test results taken from ChEMBL document CHEMBL5042485 (J Med Chem, 2022).
The source made the active and inactive calls. The rule behind the calls is not given here.

Columns and labels:
[1] = target: Cyclin-dependent kinase 7/ cyclin H (Homo sapiens, UniProt P50613); assay: Binding affinity to full length CDK7 (1 to 346 residues) /N-terminal TEV cleavable 6His tagged full length cyclinH (1 to 323 residues) (unknown origin) expressed in baculovirus infected Sf9 cells by Surface plasmon resonance assay
Method in brief: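 SPR on CDK7/cyclin H dimer, amine-coupled to a CM5 chip at 200–400 RU, with reference flow cells subtracted. Titration was 9-step 2-fold from 20 nM in HEPES pH 7.5, 150 mM NaCl, 0.05% P20, with 70 s contact and 300 s dissociation. Slow off-rate binders were rerun 4-step 3-fold from 10 nM with 1800 s dissociation.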

CDK12/Cyclin K = CDK12/Cyclin K (Homo sapiens, UniProt Q9NYV4); assay: Inhibition of CDK12/cyclin K (unknown origin) using 5-FAM-labeled peptide as substrate in presence of ATP by mobility shift assay; type: protein-complex assay
Method in brief: (§1)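 Conditions by kinase: CDK2/cyclin E1 0.5 nM with 100 μM ATP; CDK9/cyclin T1 8 nM with 30 μM ATP; CDK12/cyclin K 50 nM with 30 μM ATP.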

[2] = target: Cyclin-dependent kinase 2/cyclin E1 (Homo sapiens, UniProt P24941); assay: Inhibition of CDK2/cyclin E1 (unknown origin) using 5-FAM-labeled peptide as substrate in presence of ATP by mobility shift assay; type: protein-complex assay; method in brief: as §1
[3] = Lipophilicity, log D of compound; type: physicochemical; conditions: octanol/water
CDK9/cyclin T1 = CDK9/cyclin T1 (Homo sapiens, UniProt P50750); assay: Inhibition of CDK9/cyclin T1 (unknown origin) using 5-FAM-labeled peptide as substrate in presence of ATP by mobility shift assay; type: protein-complex assay; method in brief: as §1
[4] = Metabolic stability in mouse liver microsomes assessed as intrinsic clearance; type: ADME, Microsome; conditions: read-out: CLH
[5] = Oral bioavailability in CD-1 mouse 5 mg/kg measured upto 24 hrs by LC-MS/MS analysis; type: ADME, organism-based; conditions: in vivo
Method in brief: (§2)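 Male CD1 mice, three per group, dosed by tail-vein injection (1 mg/kg) or oral gavage (5 mg/kg). Saphenous blood was drawn at 0.25–24 h and plasma analysed by LC–MS/MS.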

[6] = Apparent permeability across apical to basolateral side in MDCK cells; type: ADME, cell-based, Canis lupus familiaris; conditions: dog
HCC70 [7] = assay: Antiproliferative activity against human HCC70 cells incubated for 72 hrs by Celltiter-glo assay; type: functional, cell-based; conditions: HCC70, 72 h
Method in brief: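 HCC70 cells in log growth plated the day before, then incubated with compound for 72 h at ten concentrations from 4 to 0.000126 μM, duplicates per dose. Read-out was CellTiter-Glo 2.0 viability. Inhibition was calculated against the averaged DMSO signal on the same plate.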

[8] = Unbound clearance in CD-1 mouse at 1 mg/kg, iv measured upto 24 hrs by LC-MS/MS analysis; type: ADME, organism-based; conditions: in vivo; method in brief: as §2
HCC70 [9] = assay: Antitumour activity against human HCC70 cells xenografted in BALB/c mouse assessed as tumour growth inhibition at 4 mg/kg, po bid for 21 days measured after 7 days post treatment by vernier caliper method; type: functional, organism-based; conditions: time 28.0 day
Method in brief: (§3)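 Female Balb/c nude mice, 6–8 weeks old, implanted subcutaneously with HCC70 cells. At 150–200 mm3 tumours, mice were randomized, 10 per arm. Dosing was by oral gavage for 21 days, then a 7-day observation period: 2 mg/kg QD, or 2.5 or 4 mg/kg BID. Tumour volume was measured by caliper and body weight recorded twice weekly. TGI was calculated from tumour volumes.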

HCC70 [10] = assay: Antitumour activity against human HCC70 cells xenografted in po dosed BALB/c mouse assessed as tumour growth inhibition administered twice daily for 21 days measured after 7 days post treatment by vernier caliper method; type: functional, organism-based; conditions: dose 2.5-4 mg/kg, time 28.0 day; method in brief: as §3

CDK12/Cyclin K, sequence (O75909 whole entry): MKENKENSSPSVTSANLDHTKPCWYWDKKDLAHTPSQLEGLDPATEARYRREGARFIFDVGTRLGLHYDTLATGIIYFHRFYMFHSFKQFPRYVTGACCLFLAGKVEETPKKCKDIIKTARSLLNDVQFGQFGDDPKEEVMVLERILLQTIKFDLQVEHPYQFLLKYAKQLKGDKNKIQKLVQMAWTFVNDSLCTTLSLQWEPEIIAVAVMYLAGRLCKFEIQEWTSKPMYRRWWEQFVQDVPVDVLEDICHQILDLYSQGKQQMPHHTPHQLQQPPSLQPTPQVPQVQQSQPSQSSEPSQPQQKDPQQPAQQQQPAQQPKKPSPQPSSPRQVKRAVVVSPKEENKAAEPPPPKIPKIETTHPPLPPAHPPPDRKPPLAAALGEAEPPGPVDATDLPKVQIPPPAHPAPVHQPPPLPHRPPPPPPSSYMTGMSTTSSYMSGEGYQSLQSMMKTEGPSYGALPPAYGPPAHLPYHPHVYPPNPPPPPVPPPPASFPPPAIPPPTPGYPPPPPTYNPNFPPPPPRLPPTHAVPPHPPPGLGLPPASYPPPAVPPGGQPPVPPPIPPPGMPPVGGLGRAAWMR
CDK12/Cyclin K, sequence (Q9NYV4 whole entry): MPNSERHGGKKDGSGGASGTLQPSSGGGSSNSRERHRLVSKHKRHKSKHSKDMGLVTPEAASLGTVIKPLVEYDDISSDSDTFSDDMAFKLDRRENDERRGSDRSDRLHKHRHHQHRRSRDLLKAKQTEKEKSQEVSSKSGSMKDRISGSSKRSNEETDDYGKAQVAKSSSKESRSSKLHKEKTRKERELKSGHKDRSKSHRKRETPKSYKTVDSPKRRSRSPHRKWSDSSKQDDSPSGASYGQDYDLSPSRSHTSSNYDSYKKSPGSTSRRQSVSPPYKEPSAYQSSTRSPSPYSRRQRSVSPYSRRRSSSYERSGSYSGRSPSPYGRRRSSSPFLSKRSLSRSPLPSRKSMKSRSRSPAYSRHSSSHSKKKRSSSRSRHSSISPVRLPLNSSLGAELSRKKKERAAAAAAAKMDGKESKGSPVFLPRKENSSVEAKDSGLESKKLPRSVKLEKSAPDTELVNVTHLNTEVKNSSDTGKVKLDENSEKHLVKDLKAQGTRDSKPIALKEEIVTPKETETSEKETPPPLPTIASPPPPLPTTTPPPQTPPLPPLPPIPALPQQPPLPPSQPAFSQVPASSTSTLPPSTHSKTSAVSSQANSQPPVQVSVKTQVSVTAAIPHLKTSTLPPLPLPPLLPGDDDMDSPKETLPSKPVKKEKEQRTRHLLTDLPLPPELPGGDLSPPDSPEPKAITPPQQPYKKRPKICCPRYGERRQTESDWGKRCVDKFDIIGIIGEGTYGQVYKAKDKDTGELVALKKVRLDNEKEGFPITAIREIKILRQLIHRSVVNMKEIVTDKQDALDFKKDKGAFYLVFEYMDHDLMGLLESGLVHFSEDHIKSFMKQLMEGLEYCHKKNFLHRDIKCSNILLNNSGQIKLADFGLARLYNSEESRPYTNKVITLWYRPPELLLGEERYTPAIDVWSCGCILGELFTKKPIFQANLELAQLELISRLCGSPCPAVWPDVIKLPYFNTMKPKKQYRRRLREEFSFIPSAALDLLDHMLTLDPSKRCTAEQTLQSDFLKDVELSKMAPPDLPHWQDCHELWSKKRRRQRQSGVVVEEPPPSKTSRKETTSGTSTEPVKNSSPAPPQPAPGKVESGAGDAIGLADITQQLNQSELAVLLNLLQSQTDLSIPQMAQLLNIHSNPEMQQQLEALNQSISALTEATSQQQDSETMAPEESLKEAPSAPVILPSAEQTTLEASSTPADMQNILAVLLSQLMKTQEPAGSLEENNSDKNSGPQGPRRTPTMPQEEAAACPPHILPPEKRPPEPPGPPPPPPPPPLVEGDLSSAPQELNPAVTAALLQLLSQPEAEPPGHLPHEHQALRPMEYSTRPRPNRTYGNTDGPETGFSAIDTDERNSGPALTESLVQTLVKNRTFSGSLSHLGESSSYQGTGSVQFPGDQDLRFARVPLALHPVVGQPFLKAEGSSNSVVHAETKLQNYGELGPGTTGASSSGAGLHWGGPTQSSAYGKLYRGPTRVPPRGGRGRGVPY
Cyclin-dependent kinase 7/ cyclin H, sequence (P51946 whole entry, the tested form may be a part): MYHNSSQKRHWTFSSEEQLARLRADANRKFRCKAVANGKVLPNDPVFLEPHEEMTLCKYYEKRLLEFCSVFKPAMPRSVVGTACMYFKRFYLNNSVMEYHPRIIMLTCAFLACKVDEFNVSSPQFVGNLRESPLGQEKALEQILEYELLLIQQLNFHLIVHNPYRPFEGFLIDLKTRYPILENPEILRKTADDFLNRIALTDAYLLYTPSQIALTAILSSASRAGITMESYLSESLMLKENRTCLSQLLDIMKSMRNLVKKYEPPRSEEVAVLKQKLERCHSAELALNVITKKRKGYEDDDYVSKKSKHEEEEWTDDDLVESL
Cyclin-dependent kinase 7/ cyclin H, sequence (P50613 whole entry, the tested form may be a part): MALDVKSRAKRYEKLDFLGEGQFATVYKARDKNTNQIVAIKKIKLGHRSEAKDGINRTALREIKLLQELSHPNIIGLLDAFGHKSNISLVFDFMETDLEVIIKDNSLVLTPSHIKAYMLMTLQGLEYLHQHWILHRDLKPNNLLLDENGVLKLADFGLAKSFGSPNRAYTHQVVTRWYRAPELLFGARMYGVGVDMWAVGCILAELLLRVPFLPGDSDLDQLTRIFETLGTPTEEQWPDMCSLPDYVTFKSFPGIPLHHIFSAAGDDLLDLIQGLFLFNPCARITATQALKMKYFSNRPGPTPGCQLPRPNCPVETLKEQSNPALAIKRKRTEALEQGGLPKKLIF
CDK9/cyclin T1, sequence (O60563 whole entry): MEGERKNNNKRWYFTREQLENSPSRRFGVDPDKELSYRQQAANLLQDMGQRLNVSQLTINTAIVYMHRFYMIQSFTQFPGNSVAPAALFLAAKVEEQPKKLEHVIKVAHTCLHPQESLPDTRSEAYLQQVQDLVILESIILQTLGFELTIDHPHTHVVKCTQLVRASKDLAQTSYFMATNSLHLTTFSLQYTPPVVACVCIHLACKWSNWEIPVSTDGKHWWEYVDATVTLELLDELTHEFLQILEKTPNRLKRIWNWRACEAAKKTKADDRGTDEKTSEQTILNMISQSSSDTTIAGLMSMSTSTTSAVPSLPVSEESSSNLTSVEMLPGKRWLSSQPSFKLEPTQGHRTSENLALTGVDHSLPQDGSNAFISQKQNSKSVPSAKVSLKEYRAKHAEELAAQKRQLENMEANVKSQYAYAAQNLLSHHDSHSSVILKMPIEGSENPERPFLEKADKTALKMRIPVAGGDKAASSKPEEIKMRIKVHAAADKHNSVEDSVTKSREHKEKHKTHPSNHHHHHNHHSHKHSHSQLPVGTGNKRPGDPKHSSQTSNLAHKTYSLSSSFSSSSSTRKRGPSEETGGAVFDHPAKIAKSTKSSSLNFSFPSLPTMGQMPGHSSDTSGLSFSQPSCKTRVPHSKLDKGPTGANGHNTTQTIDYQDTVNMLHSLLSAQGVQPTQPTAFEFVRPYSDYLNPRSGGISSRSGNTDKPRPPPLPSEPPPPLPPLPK
CDK9/cyclin T1, sequence (P50750 whole entry): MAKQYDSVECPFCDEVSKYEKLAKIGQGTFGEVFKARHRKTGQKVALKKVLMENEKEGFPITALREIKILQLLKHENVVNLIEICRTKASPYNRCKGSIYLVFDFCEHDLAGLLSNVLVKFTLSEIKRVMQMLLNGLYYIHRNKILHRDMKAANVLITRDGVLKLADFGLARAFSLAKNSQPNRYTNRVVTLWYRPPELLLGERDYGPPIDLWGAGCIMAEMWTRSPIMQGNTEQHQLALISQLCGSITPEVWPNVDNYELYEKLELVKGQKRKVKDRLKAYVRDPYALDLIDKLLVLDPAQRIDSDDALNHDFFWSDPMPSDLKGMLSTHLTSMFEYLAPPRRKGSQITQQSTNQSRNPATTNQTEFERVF

Structure (SMILES)	Kd [1] [nM]	IC50 (CDK12/Cyclin K) [nM]	IC50 [2] [nM]	logD [3]	IC50 (CDK9/cyclin T1) [nM]	CLint scaled [4] [mL/min/kg]	bioavailability [5] [%]	Papp A→B [6] [×10⁻⁶ cm/s]	EC50 (HCC70 [7]) [nM]	CL free [8] [mL/min/kg]	Activity (HCC70 [9])	Activity (HCC70 [10])
CC1(C)CC[C@H](Nc2ncc(C(F)(F)F)c(-c3c[nH]c4ccccc34)n2)CN1	0.34	95	128	2.48	71	116	–	–	–	–	–	–
Clc1cnc(N[C@H]2CCCNC2)nc1-c1c[nH]c2ccccc12	0.33	29	102	1.78	23	109	39	5.26	40	457	–	–
CP(C)(=O)c1cccc2c(-c3nc(N[C@H]4CCCNC4)ncc3C(F)(F)F)c[nH]c12	0.08	102	414	0.78	286	< 38	3	1.02	0.2	73	–	–
Cc1noc(C)c1-c1ccc2c(-c3nc(N[C@H]4CCCNC4)ncc3C(F)(F)F)c[nH]c2n1.Cl	0.03	75	189	2.6	90	< 38	36	4.62	9	712	Active	Dose-Dependent Effect
CS(=O)(=O)c1cccc2c(-c3nc(N[C@H]4CCCNC4)ncc3C(F)(F)F)c[nH]c12	0.07	15	78	1.33	32	< 38	49	3.28	14	309	–	–
N#Cc1ccc2c(-c3nc(N[C@H]4CCCNC4)ncc3C(F)(F)F)c[nH]c2c1	0.09	60	347	2.28	86	62	43	4.63	36	656	–	–
Cc1noc(C)c1-c1ccc2c(-c3nc(N[C@H]4CCCNC4)ncc3C(F)(F)F)c[nH]c2c1	0.1	112	460	2.71	138	150	16	1.63	–	514	–	–
CS(=O)(=O)c1c(C#N)ccc2c(-c3nc(N[C@H]4CCCNC4)ncc3C(F)(F)F)c[nH]c12	0.08	33	284	1.05	60	< 38	5	1.86	15	368	–	–
FC(F)(F)c1cnc(N[C@H]2CCCNC2)nc1-c1c[nH]c2ccccc12	0.15	24	42	2.02	21	127	100	11.1	11	568	–	–
CCc1cnc(N[C@H]2CCCNC2)nc1-c1c[nH]c2ccccc12	0.4	135	923	1.29	430	107	2	0.49	230	473	–	–
CC1(C)CNC[C@@H](Nc2ncc(C(F)(F)F)c(-c3c[nH]c4c(P(C)(C)=O)c(C#N)ccc34)n2)C1	0.06	156	771	2.7	572	164	28	3.32	1	597	–	–
CS(=O)(=O)c1ccc2c(-c3nc(N[C@H]4CCCNC4)ncc3C(F)(F)F)c[nH]c2c1	0.1	69	299	1.31	133	< 38	–	0.86	89	729	–	–
CCc1cnc(N[C@H]2CCCNC2)nc1-c1c[nH]c2c(S(C)(=O)=O)c(C#N)ccc12	0.15	215	1640	0.49	907	89	–	1.12	287	394	–	–
CC1(C)CNC[C@@H](Nc2ncc(C(F)(F)F)c(-c3c[nH]c4ccccc34)n2)C1	0.21	36	52	3.07	41	120	40	–	–	1477	–	–
